From ChEMBL document CHEMBL2062449, “Eco-friendly synthesis and biological evaluation of substituted pyrano[2,3-c]pyrazoles” (Bioorg Med Chem Lett, 2012)
Values after ≈ are worked out from the molar mass of the structure shown.

What was measured:
Staphylococcus aureus [1] = assay: Antibacterial activity against Staphylococcus aureus at […] after 24 hrs by agar diffusion method; type: functional
In short: (§1)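 Single-concentration antibacterial screen at 100 μg/50 μL per test against the standard bacterial strains.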

Rattus norvegicus [2] = assay: Antiinflammatory activity in Wistar rat assessed as protection against carrageenan-induced paw edema at 100 mg/kg, po administered 1 hr before carrageenan challenge measured after 3 hrs; type: functional
Rattus norvegicus [3] = assay: Antiinflammatory activity in Wistar rat assessed as protection against carrageenan-induced paw edema at 100 mg/kg, po administered 1 hr before carrageenan challenge measured after 4 hrs; type: functional
Rattus norvegicus [4] = assay: Antiinflammatory activity in Wistar rat assessed as protection against carrageenan-induced paw edema at 100 mg/kg, po administered 1 hr before carrageenan challenge measured after 2 hrs; type: functional
Escherichia coli [5] = assay: Antibacterial activity against Escherichia coli at […] after 24 hrs by agar diffusion method; type: functional; in short: as §1
Bacillus subtilis [6] = assay: Antibacterial activity against Bacillus subtilis at […] after 24 hrs by agar diffusion method; type: functional; in short: as §1
Pseudomonas aeruginosa [7] = assay: Antibacterial activity against Pseudomonas aeruginosa at 100 ug/[…] after 24 hrs by agar diffusion method; type: functional; in short: as §1
Rattus norvegicus [8] = assay: Antiinflammatory activity in Wistar rat assessed as protection against carrageenan-induced paw edema at 100 mg/kg, po administered 1 hr before carrageenan challenge measured after 30 mins; type: functional
Rattus norvegicus [9] = assay: Antiinflammatory activity in Wistar rat assessed as protection against carrageenan-induced paw edema at 100 mg/kg, po administered 1 hr before carrageenan challenge measured after 1 hr; type: functional
MCF7 [10] = assay: Cytotoxicity against estrogen receptor-positive human MCF7 cells assessed as inhibition of cell proliferation at 1 ug/ml after 24 hrs by MTT assay; type: functional; details: MCF7, 24 h
In short: (§2)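 MTT assay on MCF-7 human breast cancer cells, Taxol as reference; percentage inhibition of cell proliferation read at graded concentrations from 0.1 to 50 μg/mL (typically five or six levels per compound); IC50 in μg/mL derived from the inhibition series.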

Escherichia coli [11] = assay: Antibacterial activity against Escherichia coli after 18 to 24 hrs by broth microdilution method; type: functional
MCF7 [12] = assay: Cytotoxicity against estrogen receptor-positive human MCF7 cells assessed as inhibition of cell proliferation at 10 ug/ml after 24 hrs by MTT assay; type: functional; details: MCF7, 24 h; in short: as §2
Staphylococcus aureus [13] = assay: Antibacterial activity against Staphylococcus aureus after 18 to 24 hrs by broth microdilution method; type: functional
Pseudomonas aeruginosa [14] = assay: Antibacterial activity against Pseudomonas aeruginosa after 18 to 24 hrs by broth microdilution method; type: functional
MCF7 [15] = assay: Cytotoxicity against estrogen receptor-positive human MCF7 cells assessed as inhibition of cell proliferation at 25 ug/ml after 24 hrs by MTT assay; type: functional; details: MCF7, 24 h; in short: as §2
MCF7 [16] = assay: Cytotoxicity against estrogen receptor-positive human MCF7 cells assessed as inhibition of cell proliferation at 5 ug/ml after 24 hrs by MTT assay; type: functional; details: MCF7, 24 h; in short: as §2
Bacillus subtilis [17] = assay: Antibacterial activity against Bacillus subtilis after 18 to 24 hrs by broth microdilution method; type: functional
MCF7 [18] = assay: Cytotoxicity against estrogen receptor-positive human MCF7 cells assessed as inhibition of cell proliferation at 50 ug/ml after 24 hrs by MTT assay; type: functional; details: MCF7, 24 h; in short: as §2
MCF7 [19] = assay: Cytotoxicity against estrogen receptor-positive human MCF7 cells assessed as inhibition of cell proliferation after 24 hrs by MTT assay; type: functional, cell-based; details: Homo sapiens, MCF7, 24 h; read-out: IC50; in short: as §2

MIC (Escherichia coli [11]) [µg/mL]	MIC (Staphylococcus aureus [13]) [µg/mL]	MIC (Pseudomonas aeruginosa [14]) [µg/mL]	MIC (Bacillus subtilis [17]) [µg/mL]	Compound	inhibition zone (IZ) (Staphylococcus aureus [1]) [mm]	Activity (Rattus norvegicus [2]) [%]	Activity (Rattus norvegicus [3]) [%]	Activity (Rattus norvegicus [4]) [%]	inhibition zone (IZ) (Escherichia coli [5]) [mm]	inhibition zone (IZ) (Bacillus subtilis [6]) [mm]	inhibition zone (IZ) (Pseudomonas aeruginosa [7]) [mm]	Activity (Rattus norvegicus [8]) [%]	Activity (Rattus norvegicus [9]) [%]	inhibition at 1 µg/mL (MCF7 [10]) [%]	inhibition at 10 µg/mL (MCF7 [12]) [%]	inhibition at 25 µg/mL (MCF7 [15]) [%]	inhibition at 5 µg/mL (MCF7 [16]) [%]	inhibition at 50 µg/mL (MCF7 [18]) [%]	IC50 (MCF7 [19]) [µg/mL]
–	–	–	–	Cc1nn(-c2ccccc2)c2c1C1(C(C#N)=C(N)O2)c2ccccc2-c2ccccc21	12	65.5	56.6	45.2	13	11	16	23.5	30.5	–	–	–	–	–	–
3.12 (≈ 6.96 µM)	6.25 (≈ 13.9 µM)	6.25 (≈ 13.9 µM)	6.25 (≈ 13.9 µM)	Cc1[nH]nc2c1C(c1cccc(Oc3nc(Cl)c(Cl)cc3Cl)c1)C(C#N)=C(N)O2 (stereo not given)	16	70.9	53.8	64.3	23	21	15	23.5	47.2	0.41	34.6	42.4	16.3	50.1	42.8 (≈ 95.5 µM)
–	–	–	–	Cc1[nH]nc2c1C1(C(C#N)=C(N)O2)c2ccccc2-c2ccccc21	10	–	–	–	10	10	17	–	–	–	–	–	–	–	–
–	–	–	–	Cc1[nH]nc2c1C1(C(=O)Nc3ccccc31)C(C#N)=C(N)O2 (stereo not given)	13	69.8	51.6	54.7	12	11	10	23.5	36.1	-1.26	0.51	-5.9	-3.16	-4.93	–
–	–	–	–	CC(C)Cc1ccc(C(C)C(=O)O)cc1 (stereo not given) [IBUPROFEN]	–	72.3	64.4	52.7	–	–	–	38	41.6	–	–	–	–	–	–
–	–	–	–	Cc1nn(-c2ccccc2)c2c1C(c1ccc([N+](=O)[O-])cc1)C(C#N)=C(N)O2 (stereo not given)	8	–	–	–	15	7	8	–	–	2.04	30.8	85.5	12.5	96.4	15.1 (≈ 40.6 µM)
3.12 (≈ 8.46 µM)	3.12 (≈ 8.46 µM)	6.25 (≈ 16.9 µM)	3.12 (≈ 8.46 µM)	Cc1nn(-c2ccccc2)c2c1C1(C(=O)Nc3ccccc31)C(C#N)=C(N)O2 (stereo not given)	14	68.8	47.2	46.5	21	19	15	23.5	25	19.3	40.3	64.6	26.6	86.5	16.8 (≈ 45.4 µM)
–	–	–	–	Cc1[nH]nc2c1C(c1ccc(O)cc1)C(C#N)=C(N)O2 (stereo not given)	13	–	–	–	15	–	15	–	–	–	–	–	–	–	–
12.5 (≈ 23.8 µM)	6.25 (≈ 11.9 µM)	6.25 (≈ 11.9 µM)	6.25 (≈ 11.9 µM)	Cc1nn(-c2ccccc2)c2c1C(c1cccc(Oc3nc(Cl)c(Cl)cc3Cl)c1)C(C#N)=C(N)O2 (stereo not given)	16	–	–	–	14	15	16	–	–	–	–	–	–	–	–
12.5 (≈ 36.3 µM)	6.25 (≈ 18.1 µM)	3.12 (≈ 9.07 µM)	6.25 (≈ 18.1 µM)	Cc1nn(-c2ccccc2)c2c1C(c1ccc(O)cc1)C(C#N)=C(N)O2 (stereo not given)	15	56.9	50.5	43.8	16	17	15	11.7	30.5	2.1	22.9	30.8	5.96	50.2	47.5 (≈ 138 µM)
